Measurements taken from ChEMBL document CHEMBL1150651, “Cholestane glycosides from the bulbs of Ornithogalum thyrsoides and their cytotoxic activity against HL-60 leukemia cells” (J Nat Prod, 2002).
Values after ≈ are worked out from the molar mass of the structure shown.

System: HL-60
Test: Cytotoxicity against human HL60 cells after 72 hrs by MTT assay
Type: functional, cell-based
Conditions: HL-60, 72 h
Procedure, shortened: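 HL-60 cells (JCRB 0085) grown in RPMI 1640 with heat-inactivated 10% FBS, L-glutamine, penicillin and streptomycin. Seeded at 4 × 10^4 cells/mL and preincubated 24 h at 37 °C in 5% CO2. Sample added in EtOH-H2O (1:1) at final 0.00001-10 µg/mL; vehicle in control wells. After 72 h, MTT (5 mg/mL in PBS) added for 4 h. Formazan dissolved in DMSO, absorbance read at 550 nm.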

Structure (SMILES) | IC50
COc1cc(C(=O)O[C@H]2[C@H](O[C@@H]3[C@@H](OC(C)=O)[C@H](O[C@H]4C[C@H]5[C@@H]6CC=C7C[C@@H](O[C@@H]8O[C@H](CO[C@@H]9O[C@H](CO)[C@@H](O)[C@H](O)[C@H]9O)[C@@H](O)[C@H](O)[C@H]8O)CC[C@]7(C)[C@H]6CC[C@]5(C)[C@@]4(O)[C@H](C)C(=O)CCC(C)C)OC[C@@H]3O)OC[C@@H](O)[C@@H]2O)cc(OC)c1OC | 0.7 µg/mL (≈ 0.557 µM)
COc1ccc(C(=O)O[C@H]2[C@H](O[C@@H]3[C@@H](OC(C)=O)[C@H](O[C@H]4C[C@H]5[C@@H]6CC=C7C[C@@H](O[C@@H]8O[C@H](CO[C@@H]9O[C@H](CO)[C@@H](O)[C@H](O)[C@H]9O)[C@@H](O)[C@H](O)[C@H]8O)CC[C@]7(C)[C@H]6CC[C@]5(C)[C@@]4(O)[C@H](C)C(=O)CCC(C)C)OC[C@@H]3O)OC[C@@H](O)[C@@H]2O)cc1OC | 0.81 µg/mL (≈ 0.66 µM)
COc1ccc(C(=O)O[C@H]2[C@H](O[C@@H]3[C@@H](OC(C)=O)[C@H](O[C@H]4C[C@H]5[C@@H]6CC=C7C[C@@H](O[C@@H]8O[C@H](CO)[C@@H](O)[C@H](O)[C@H]8O)CC[C@]7(C)[C@H]6CC[C@]5(C)[C@@]4(O)[C@H](C)C(=O)CCC(C)C)OC[C@@H]3O)OC[C@@H](O)[C@@H]2O)cc1OC | 0.00013 µg/mL (≈ 0.000122 µM)
CC(=O)O[C@H]1[C@H](O[C@H]2C[C@H]3[C@@H]4CC=C5C[C@@H](O[C@@H]6O[C@H](CO)[C@@H](O)[C@H](O)[C@H]6O)CC[C@]5(C)[C@H]4CC[C@]3(C)[C@@]2(O)[C@H](C)C(=O)CCC(C)C)OC[C@H](O)[C@@H]1O[C@@H]1OC[C@@H](O)[C@H](O)[C@H]1O | 0.013 µg/mL (≈ 0.0144 µM)
COc1cc(C(=O)O[C@H]2[C@H](O[C@@H]3[C@@H](OC(C)=O)[C@H](O[C@H]4C[C@H]5[C@@H]6CC=C7C[C@@H](O[C@@H]8O[C@H](CO)[C@@H](O)[C@H](O)[C@H]8O)CC[C@]7(C)[C@H]6CC[C@]5(C)[C@@]4(O)[C@H](C)C(=O)CCC(C)C)OC[C@@H]3O)OC[C@@H](O)[C@@H]2O)cc(OC)c1OC | 0.00016 µg/mL (≈ 0.000146 µM)
CC(=O)O[C@H]1[C@H](O[C@H]2C[C@H]3[C@@H]4CC=C5C[C@@H](O[C@@H]6O[C@H](CO[C@@H]7O[C@H](CO)[C@@H](O)[C@H](O)[C@H]7O)[C@@H](O)[C@H](O)[C@H]6O)CC[C@]5(C)[C@H]4CC[C@]3(C)[C@@]2(O)[C@H](C)C(=O)CCC(C)C)OC[C@H](O)[C@@H]1O[C@@H]1OC[C@@H](O)[C@H](O)[C@H]1O | > 10 µg/mL
CC(C)CCC(=O)[C@@H](C)[C@@]1(O)[C@@H](O[C@@H]2OC[C@H](O)[C@H](O)[C@H]2O)C[C@H]2[C@@H]3CC=C4C[C@@H](O[C@@H]5O[C@H](CO)[C@@H](O)[C@H](O)[C@H]5O)CC[C@]4(C)[C@H]3CC[C@@]21C | 0.12 µg/mL (≈ 0.165 µM)
